Data published in ChEMBL document CHEMBL1134325, “Diaminoindanes as microsomal triglyceride transfer protein inhibitors” (J Med Chem, 2001).
Several values for one entry are separate records, joined by “and”; a condition that tells them apart may be missing. Equal entries are not always repeated.

What was measured:
Rattus norvegicus [1] = test: Inhibition of plasma triglycerides in normolipidemic rats after 6 h of 5 mg/kg oral dosing; format: functional
Outline: (§1)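 Overnight-fasted normolipidemic rats received a single oral dose in cornstarch vehicle. Blood was drawn at 2, 6 and 24 h post-dose and assayed for triglycerides and total cholesterol, with free access to food after the 6 h sample. Value is mean percent inhibition versus a separate vehicle-treated group, unpaired t test p < 0.05, NS = no significant change, N = 6.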

Rattus norvegicus [2] = test: Hepatic cholesterol content in Normolipidemic rat liver for 5 mg/kg of dose of the compound; format: functional
Outline: (§2)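 Normolipidemic rats dosed orally, with vehicle controls. Liver cholesterol and triglyceride are reported as mg/g of liver, and liver weight in g. For the reversibility set, dosing was 5 mg/kg for 5 days, with livers analysed after treatment and again 6 days after treatment withdrawal.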

Canis familiaris [3] = test: Inhibition of plasma total cholesterol in the normolipidemic dogs after day 4 of oral administration of 5 mg/kg/day; format: functional, Canis lupus familiaris
Outline: (§3)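 Normolipidemic dogs dosed once daily for 4 days by oral gavage, compound suspended in cornstarch vehicle. Plasma sampled 24 h after dosing on days 0, 2, 3 and 4, assayed for triglycerides and total cholesterol (mg/dL). Mean percent inhibition versus day-0 level is given for treated dogs; n = 6 per group; significance by one-way ANOVA, p < 0.05.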

Canis familiaris [4] = test: Inhibition of plasma total cholesterol in the normolipidemic dogs after day 4 of oral administration of 1 mg/kg/day; format: functional, Canis lupus familiaris; outline: as §3
Rattus norvegicus [5] = test: Hepatic cholesterol content in Normolipidemic rat liver for 0.5 mg/kg of dose of the compound; format: functional; outline: as §2
Canis familiaris [6] = test: Inhibition of plasma total triglycerides in the normolipidemic dogs after day 3 of oral administration of 5 mg/kg/day.; format: functional, Canis lupus familiaris
Canis familiaris [7] = test: Inhibition of plasma total triglycerides in the normolipidemic dogs after day 4 of oral administration of 1 mg/kg/day.; format: functional, Canis lupus familiaris
Canis familiaris [8] = test: Inhibition of plasma total cholesterol in the normolipidemic dogs after day 3 of oral administration of 2.5 mg/kg/day.; format: functional, Canis lupus familiaris; outline: as §3
Canis familiaris [9] = test: Inhibition of plasma total triglycerides in the normolipidemic dogs after day 0 of oral administration of 1 mg/kg/day.; format: functional, Canis lupus familiaris; outline: as §3
Rattus norvegicus [10] = test: Inhibition of total cholesterol in normolipidemic rats after 2 hr of 50 mg/kg oral dosing; format: functional; conditions: 50 mg/kg; outline: as §1
Canis familiaris [11] = test: Inhibition of plasma total cholesterol in the normolipidemic dogs after day 2 of oral administration of 2.5 mg/kg/day.; format: functional, Canis lupus familiaris; outline: as §3
Rattus norvegicus [12] = test: Inhibition of plasma triglycerides in normolipidemic rats after 2 hr of 10 mg/kg oral dosing; format: functional; outline: as §1
Rattus norvegicus [13] = test: Inhibition of plasma triglycerides in normolipidemic rats after 6 hr of 50 mg/kg oral dosing; format: functional; outline: as §1
Rattus norvegicus [14] = organism: Rattus norvegicus; test: Hepatic triglyceride content in Normolipidemic rat liver after treatment.; format: functional; outline: as §2
Rattus norvegicus [15] = test: Inhibition of plasma triglycerides in normolipidemic rats after 24 hr of 10 mg/kg oral dosing; no significant change; format: functional, organism-based; design: dose 10 mg/kg; outline: as §1
Canis familiaris [16] = test: Inhibition of plasma total cholesterol in the normolipidemic dogs after day 3 of oral administration of 1 mg/kg/day.; format: functional, Canis lupus familiaris; outline: as §3
Canis familiaris [17] = test: Inhibition of plasma total triglycerides in the normolipidemic dogs after day 3 of oral administration of 2.5 mg/kg/day.; format: functional, Canis lupus familiaris
Rattus norvegicus [18] = test: Inhibition of total cholesterol in normolipidemic rats after 6 hr of 50 mg/kg oral dosing; format: functional; conditions: 50 mg/kg; outline: as §1
Rattus norvegicus [19] = test: Inhibition of plasma triglycerides in normolipidemic rats after 24 hr of 50 mg/kg oral dosing; format: functional; outline: as §1
Canis familiaris [20] = test: Inhibition of plasma total triglycerides in the normolipidemic dogs after day 0 of oral administration of 2.5 mg/kg/day.; format: functional, Canis lupus familiaris; outline: as §3
Canis familiaris [21] = test: Inhibition of plasma total cholesterol in the normolipidemic dogs after day 0 of oral administration of 5 mg/kg/day.; format: functional, Canis lupus familiaris; outline: as §3
Canis familiaris [22] = test: Inhibition of plasma total triglycerides in the normolipidemic dogs after day 0 of oral administration of 5 mg/kg/day.; format: functional, Canis lupus familiaris; outline: as §3
Canis familiaris [23] = test: Inhibition of plasma total cholesterol in the normolipidemic dogs after day 3 of oral administration of 5 mg/kg/day.; format: functional, Canis lupus familiaris; outline: as §3
Rattus norvegicus [24] = test: Hepatic cholesterol content in Normolipidemic rat liver for 1 mg/kg of dose of the compound; format: functional; outline: as §2
Canis familiaris [25] = test: Inhibition of plasma total triglycerides in the normolipidemic dogs after day 4 of oral administration of 2.5 mg/kg/day; format: functional, Canis lupus familiaris
Canis familiaris [26] = test: Inhibition of plasma total triglycerides in the normolipidemic dogs after day 3 of oral administration of 1 mg/kg/day.; format: functional, Canis lupus familiaris
Rattus norvegicus [27] = test: Total liver weight in Normolipidemic rat liver for 0.5 mg/kg of dose of the compound; format: functional; outline: as §2
Rattus norvegicus [28] = test: Hepatic triglyceride content in Normolipidemic rat liver for 0.5 mg/kg of dose of the compound; format: functional; outline: as §2
Canis familiaris [29] = test: Inhibition of plasma total cholesterol in the normolipidemic dogs after day 2 of oral administration of 5 mg/kg/day.; format: functional, Canis lupus familiaris; outline: as §3
Rattus norvegicus [30] = test: Hepatic triglyceride content in Normolipidemic rat liver for 5 mg/kg of dose of the compound; format: functional; outline: as §2
Canis familiaris [31] = test: Inhibition of plasma total cholesterol in the normolipidemic dogs after day 0 of oral administration of 2.5 mg/kg/day.; format: functional, Canis lupus familiaris; outline: as §3
Rattus norvegicus [32] = organism: Rattus norvegicus; test: Hepatic cholesterol content in Normolipidemic rat liver after treatment.; format: functional; outline: as §2
Rattus norvegicus [33] = test: Inhibition of plasma triglycerides in normolipidemic rats after 2 hr of 5 mg/kg oral dosing; format: functional; outline: as §1
Rattus norvegicus [34] = test: Inhibition of plasma triglycerides in normolipidemic rats after 6 hr of 10 mg/kg oral dosing; format: functional; outline: as §1
Rattus norvegicus [35] = organism: Rattus norvegicus; test: Hepatic cholesterol content in Normolipidemic rat liver after washout.; format: functional; outline: as §2
Canis familiaris [36] = test: Inhibition of plasma total triglycerides in the normolipidemic dogs after day 4 of oral administration of 5 mg/kg/day; format: functional, Canis lupus familiaris
Canis familiaris [37] = test: Inhibition of plasma total triglycerides in the normolipidemic dogs after day 2 of oral administration of 2.5 mg/kg/day.; format: functional, Canis lupus familiaris; outline: as §3
Canis familiaris [38] = test: Inhibition of plasma total cholesterol in the normolipidemic dogs after day 4 of oral administration of 2.5 mg/kg/day; format: functional, Canis lupus familiaris; outline: as §3
Canis familiaris [39] = test: Inhibition of plasma total cholesterol in the normolipidemic dogs after day 2 of oral administration of 1 mg/kg/day.; format: functional, Canis lupus familiaris; outline: as §3
[40] = target: T1, Microsomal triglyceride transfer protein large subunit (Homo sapiens, UniProt P55157); test: In vitro inhibitory activity against MTP using MTP transfer assay
T1 sequence (P55157 whole entry): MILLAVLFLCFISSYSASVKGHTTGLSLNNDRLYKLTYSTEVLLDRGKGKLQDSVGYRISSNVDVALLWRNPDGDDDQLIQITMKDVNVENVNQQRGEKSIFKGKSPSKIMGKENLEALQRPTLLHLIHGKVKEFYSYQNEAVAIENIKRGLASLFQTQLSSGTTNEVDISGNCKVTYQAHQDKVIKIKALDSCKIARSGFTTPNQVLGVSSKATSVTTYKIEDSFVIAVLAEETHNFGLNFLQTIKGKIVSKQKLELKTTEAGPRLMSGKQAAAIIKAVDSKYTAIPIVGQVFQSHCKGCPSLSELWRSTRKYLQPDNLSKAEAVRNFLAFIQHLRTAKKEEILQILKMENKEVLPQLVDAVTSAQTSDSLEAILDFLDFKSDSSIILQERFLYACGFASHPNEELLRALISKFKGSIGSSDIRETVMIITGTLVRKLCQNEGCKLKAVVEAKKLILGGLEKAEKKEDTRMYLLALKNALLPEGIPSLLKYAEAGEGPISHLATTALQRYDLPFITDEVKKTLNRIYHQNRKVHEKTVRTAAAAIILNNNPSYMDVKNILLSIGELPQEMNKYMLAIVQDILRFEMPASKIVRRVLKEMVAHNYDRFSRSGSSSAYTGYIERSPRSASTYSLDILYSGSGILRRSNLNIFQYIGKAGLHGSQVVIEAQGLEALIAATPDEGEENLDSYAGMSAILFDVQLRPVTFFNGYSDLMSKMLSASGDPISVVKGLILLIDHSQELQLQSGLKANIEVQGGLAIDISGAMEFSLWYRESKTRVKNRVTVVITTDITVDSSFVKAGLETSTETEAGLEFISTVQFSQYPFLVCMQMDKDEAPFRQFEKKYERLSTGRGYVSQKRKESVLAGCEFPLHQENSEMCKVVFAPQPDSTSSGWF

Rattus norvegicus [41] = organism: Rattus norvegicus; test: Hepatic triglyceride content in Normolipidemic rat liver after washout.; format: functional; outline: as §2
Rattus norvegicus [42] = test: Total liver weight in Normolipidemic rat liver for 1 mg/kg of dose of the compound; format: functional; outline: as §2
Rattus norvegicus [43] = test: Inhibition of plasma triglycerides in normolipidemic rats after 2 hr of 50 mg/kg oral dosing; format: functional; outline: as §1
Rattus norvegicus [44] = test: Total liver weight in Normolipidemic rat liver for 5 mg/kg of dose of the compound; format: functional; outline: as §2
Canis familiaris [45] = test: Inhibition of plasma total triglycerides in the normolipidemic dogs after day 2 of oral administration of 5 mg/kg/day.; format: functional, Canis lupus familiaris; outline: as §3
Rattus norvegicus [46] = test: Hepatic triglyceride content in Normolipidemic rat liver for 1 mg/kg of dose of the compound; format: functional; outline: as §2
Canis familiaris [47] = test: Inhibition of plasma total triglycerides in the normolipidemic dogs after day 2 of oral administration of 1 mg/kg/day.; format: functional, Canis lupus familiaris; outline: as §3
Canis familiaris [48] = test: Inhibition of plasma total cholesterol in the normolipidemic dogs after day 0 of oral administration of 1 mg/kg/day.; format: functional, Canis lupus familiaris; outline: as §3

For COC(=O)N[C@H]1Cc2ccc(NC(=O)c3cccc(C)c3-c3ccc(C(F)(F)F)cc3)cc2C1, the Reduction (Rattus norvegicus [1]) was 59%, the Hepatic cholesterol (Rattus norvegicus [2]) was 3.09 mg/g and the Lipid level (Canis familiaris [3]) was under 54 mg/dL. The Lipid level (Canis familiaris [4]) was under 89 mg/dL, the Hepatic cholesterol (Rattus norvegicus [5]) was 1.4 mg/g and the Lipid level (Canis familiaris [6]) was under 16 mg/dL. The Lipid level (Canis familiaris [7]) was 45 mg/dL, the Lipid level (Canis familiaris [8]) was under 76 mg/dL and the Lipid level (Canis familiaris [9]) was 46 mg/dL. The Reduction (Rattus norvegicus [10]) was 33% and 41% and 30%, the Lipid level (Canis familiaris [11]) was under 90 mg/dL and the Reduction (Rattus norvegicus [12]) was 84%. For the same compound, the Reduction (Rattus norvegicus [13]) was 71%, the Hepatic triglyceride (Rattus norvegicus [14]) was under 13.6 mg/g and the NS (Rattus norvegicus [15]) was “no significant change”. For the same compound, the Lipid level (Canis familiaris [16]) was 101 mg/dL, the Lipid level (Canis familiaris [17]) was under 25 mg/dL and the Reduction (Rattus norvegicus [18]) was 52% and 58% and 47%. For the same compound, the Reduction (Rattus norvegicus [19]) was 63%, the Lipid level (Canis familiaris [20]) was 59 mg/dL and the Lipid level (Canis familiaris [21]) was 124 mg/dL. The Lipid level (Canis familiaris [22]) was 48 mg/dL, the Lipid level (Canis familiaris [23]) was under 68 mg/dL and the Hepatic cholesterol (Rattus norvegicus [24]) was 2.01 mg/g. It also gave a Lipid level (Canis familiaris [25]) of under 23 mg/dL, a Lipid level (Canis familiaris [26]) of 48 mg/dL and a Total liver weight (Rattus norvegicus [27]) of 9.13 g. For the same compound, the Hepatic triglyceride (Rattus norvegicus [28]) was 4.61 mg/g, the Lipid level (Canis familiaris [29]) was under 87 mg/dL and the Hepatic triglyceride (Rattus norvegicus [30]) was 17.7 mg/g. For the same compound, the Lipid level (Canis familiaris [31]) was 113 mg/dL, the Hepatic cholesterol (Rattus norvegicus [32]) was under 2.76 mg/g and the Reduction (Rattus norvegicus [33]) was 78%. It also gave a Reduction (Rattus norvegicus [34]) of 68%, a Hepatic cholesterol (Rattus norvegicus [35]) of 1.12 mg/g and a Lipid level (Canis familiaris [36]) of under 12 mg/dL. It also gave a Lipid level (Canis familiaris [37]) of under 32 mg/dL, a Lipid level (Canis familiaris [38]) of under 57 mg/dL and a Lipid level (Canis familiaris [39]) of 103 mg/dL. It also gave an IC50 [40] of 70 nM, a Hepatic triglyceride (Rattus norvegicus [41]) of 2.38 mg/g and a Total liver weight (Rattus norvegicus [42]) of 9.6 g. It also gave a Reduction (Rattus norvegicus [43]) of 81%, a Total liver weight (Rattus norvegicus [44]) of 9.79 g and a Lipid level (Canis familiaris [45]) of under 22 mg/dL. For the same compound, the Hepatic triglyceride (Rattus norvegicus [46]) was 8.16 mg/g, the Lipid level (Canis familiaris [47]) was 42 mg/dL and the Lipid level (Canis familiaris [48]) was 110 mg/dL.
